ChEMBL document CHEMBL3091448, “Identification of potent and selective cathepsin S inhibitors containing different central cyclic scaffolds” (J Med Chem, 2013)
pIC50: −log10 of the molar value. Calls of active or inactive are those of the source. The calls are words filed in the database; no cut-off is given here.

Experiments:
[1] = Drug degradation in NMRI mouse plasma at 1000 ng/mL after 4 hrs; format: ADME, cell-free; conditions: read-out: Drug degradation
Method in brief: (§1)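 Heparinized pooled NMRI mouse plasma was spiked with compound at 1000 ng/mL and incubated at 37 °C in an orbital shaker. Aliquots (n = 3 per time point) were taken at 2 min, 1 h and 4 h and analysed by LC−MS/MS.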

Cathepsin S [2] = target: Cathepsin S (Mus musculus, UniProt O70370); assay: Inhibition of mouse cathepsin-S using Z-Val-Val-Arg-AMC as substrate up to 20 mins by fluorescence assay
Cathepsin S (Mus musculus, UniProt O70370), sequence (O70370 whole entry): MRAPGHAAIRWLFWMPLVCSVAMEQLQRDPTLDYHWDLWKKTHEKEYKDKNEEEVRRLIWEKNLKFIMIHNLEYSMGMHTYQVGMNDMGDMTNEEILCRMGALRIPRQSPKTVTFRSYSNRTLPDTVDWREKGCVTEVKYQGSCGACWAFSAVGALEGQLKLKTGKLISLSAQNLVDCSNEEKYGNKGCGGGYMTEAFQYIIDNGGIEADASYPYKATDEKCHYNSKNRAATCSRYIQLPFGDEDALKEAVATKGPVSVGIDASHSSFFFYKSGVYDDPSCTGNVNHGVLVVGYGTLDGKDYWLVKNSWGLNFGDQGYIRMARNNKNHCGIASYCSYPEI
Method in brief: (§2)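 Fluorogenic quenched-peptide cleavage assay. Enzymes at 1 nM in 100 mM potassium phosphate pH 6.5, 5 mM EDTA-Na, 0.001% Triton X-100 and 5 mM DTT. Enzyme was added to the compound dilutions, then 20 μM substrate started the reaction: Z-Val-Val-Arg-AMC, or Z-Leu-Arg-AMC for CatK. Fluorescence (ex 360/em 465 nm) was read over 20 min. IC50 is the mean of ≥2 independent experiments.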

Procathepsin L = Procathepsin L (Homo sapiens, UniProt P07711); assay: Inhibition of human cathepsin-L using Z-Val-Val-Arg-AMC as substrate up to 20 mins by fluorescence assay; method in brief: as §2
Procathepsin L, sequence (P07711 whole entry): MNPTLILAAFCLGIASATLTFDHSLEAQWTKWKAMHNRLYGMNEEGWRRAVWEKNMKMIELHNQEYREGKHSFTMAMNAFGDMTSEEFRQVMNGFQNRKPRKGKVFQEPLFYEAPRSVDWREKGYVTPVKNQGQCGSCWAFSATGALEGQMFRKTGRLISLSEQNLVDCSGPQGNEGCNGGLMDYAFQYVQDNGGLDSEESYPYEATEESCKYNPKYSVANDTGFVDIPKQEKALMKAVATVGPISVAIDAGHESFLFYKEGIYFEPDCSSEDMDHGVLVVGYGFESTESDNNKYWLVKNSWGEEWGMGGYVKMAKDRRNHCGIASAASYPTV

Cathepsin B = Cathepsin B (Homo sapiens, UniProt P07858); assay: Inhibition of human cathepsin-B using Z-Val-Val-Arg-AMC as substrate up to 20 mins by fluorescence assay; method in brief: as §2
A20 = assay: Inhibition of ovalbumin-induced antigen presentation in mouse A20 cells treated 1 hr before ovalbumin addition incubated for 16 hrs followed by co-cultured with DO10.10 T-cell hybridoma cells for 24 hrs assessed as IL-2 production by luminex single-bead analysis; format: functional, cell-based
Method in brief: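 A20 cells were seeded at 3 × 10⁵/mL and preincubated with compound for 1 h. Ovalbumin was then added (5 mg/mL final) for 16 h. Cells were washed three times with PBS, then DO10.10 T-cell hybridoma cells (2 × 10⁵/mL) were added. After 24 h, IL-2 was quantified by Luminex single-bead assay using two anti-IL-2 antibodies. IC50 is the mean of ≥2 independent experiments.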

Cathepsin K = target: T1, Cathepsin K (Homo sapiens, UniProt P43235); assay: Inhibition of human cathepsin-K using Z-Leu-Arg-AMC as substrate up to 20 mins by fluorescence assay; method in brief: as §2
T1 sequence (P43235 whole entry): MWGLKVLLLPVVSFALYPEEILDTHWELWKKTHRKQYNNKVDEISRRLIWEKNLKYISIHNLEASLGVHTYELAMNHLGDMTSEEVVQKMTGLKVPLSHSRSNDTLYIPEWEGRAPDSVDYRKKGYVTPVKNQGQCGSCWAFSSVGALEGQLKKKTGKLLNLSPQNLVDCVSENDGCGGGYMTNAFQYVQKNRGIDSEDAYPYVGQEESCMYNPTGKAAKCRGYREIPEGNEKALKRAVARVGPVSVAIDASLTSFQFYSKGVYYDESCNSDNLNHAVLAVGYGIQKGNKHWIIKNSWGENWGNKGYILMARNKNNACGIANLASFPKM

Cathepsin S [3] = target: Cathepsin S (Homo sapiens, UniProt P25774); assay: Inhibition of human cathepsin-S using Z-Val-Val-Arg-AMC as substrate up to 20 mins by fluorescence assay; method in brief: as §2
Cathepsin S (Homo sapiens, UniProt P25774), sequence (P25774 whole entry): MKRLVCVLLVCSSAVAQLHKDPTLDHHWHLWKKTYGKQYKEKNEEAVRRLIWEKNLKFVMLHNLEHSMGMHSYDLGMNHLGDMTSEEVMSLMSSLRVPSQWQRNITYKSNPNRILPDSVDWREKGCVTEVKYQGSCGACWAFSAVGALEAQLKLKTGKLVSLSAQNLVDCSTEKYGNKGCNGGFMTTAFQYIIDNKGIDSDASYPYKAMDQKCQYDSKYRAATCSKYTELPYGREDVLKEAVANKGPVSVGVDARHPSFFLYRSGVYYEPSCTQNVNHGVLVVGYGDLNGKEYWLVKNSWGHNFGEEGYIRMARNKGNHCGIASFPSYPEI

[4] = Plasma concentration in DO10.11 transgenic BALB/c mouse at 50 mg/kg, po administered 30 mins before ovalbumin challenge measured after 4 hrs; format: ADME, organism-based; set-up: dose 50 mg/kg, route oral
Mus musculus [5] = assay: Reduction of ovalbumin-induced IL-2 production in DO10.11 transgenic BALB/c mouse at 50 mg/kg, po administered 30 mins before ovalbumin challenge measured after 4 hrs by luminex single-bead analysis; format: functional, organism-based; set-up: dose 50 mg/kg
Method in brief: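 DO10.11 BALB/c mice carrying a transgenic ovalbumin-peptide TCR were dosed orally with compound, then challenged iv with 1.0 mg low-endotoxin ovalbumin. Plasma IL-2 was measured at 4 h by Luminex bead assay using two anti-IL-2 antibodies. Groups had n = 8, and reduction was expressed versus the ovalbumin challenge group (ANOVA with Dunnett test).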

[6] = Oral bioavailability in C57Bl/6 mouse at 9 mg/kg; format: ADME, organism-based; conditions: in vivo
Method in brief: (§3)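 Male C57Bl/6 mice, 8 weeks old, 24−29 g. Dosing was by oral gavage at 9 mg/kg as an aqueous microsuspension in gelatin/NaCl (7.5%/0.62%), or by iv bolus at 2 mg/kg in aqueous NaCl/30% 1-methyl-2-pyrrolidone. Terminal blood (n = 2 per time point) was collected into EDTA tubes and spun at 4 °C to obtain plasma. Plasma levels were measured by LC−MS/MS after acetonitrile precipitation. Values are the mean of two experiments.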

[7] = Volume of distribution at steady state in C57Bl/6 mouse at 2 mg/kg, iv and 9 mg/kg, po; format: ADME, organism-based; conditions: in vivo, read-out: Vdss; method in brief: as §3
[8] = Clearance in C57Bl/6 mouse at 2 mg/kg, iv and 9 mg/kg, po; format: ADME, organism-based; conditions: in vivo; method in brief: as §3
[9] = Half life in C57Bl/6 mouse at 9 mg/kg, po; format: ADME, organism-based; set-up: dose 9 mg/kg, route oral; conditions: in vivo; method in brief: as §3
Mus musculus [10] = assay: Dose normalized AUC in C57Bl/6 mouse at 9 mg/kg, po; format: ADME, organism-based; set-up: dose 9 mg/kg, route oral; conditions: in vivo; method in brief: as §3
[11] = Half life in C57Bl/6 mouse at 2 mg/kg, iv; format: ADME, organism-based; set-up: dose 2 mg/kg, route intravenous; conditions: in vivo; method in brief: as §3
Mus musculus [12] = assay: Dose normalized AUC in C57Bl/6 mouse at 2 mg/kg, iv; format: ADME, organism-based; set-up: dose 2 mg/kg, route intravenous; conditions: in vivo; method in brief: as §3
[13] = Metabolic stability in NMRI mouse plasma assessed as compound remaining at 1000 ng/mL after 4 hrs; format: ADME, cell-free; conditions: read-out: Stability; method in brief: as §1
Plasma = assay: Metabolic stability in human plasma assessed as compound remaining at 1000 ng/mL after 5 hrs; format: ADME, cell-free

SMILES	metabolised at 4 h, 1000 ng/mL [1] [%]	pIC50 (Cathepsin S [2])	pIC50 (Procathepsin L)	pIC50 (Cathepsin B)	pIC50 (A20)	pIC50 (Cathepsin K)	pIC50 (Cathepsin S [3])	concentration at 4 h [4] [ng/mL]	Activity (Mus musculus [5])	bioavailability [6] [%]	Vd [7] [L/kg]	clearance [8] [mL/min/kg]	half-life [9] [h]	AUC/dose (Mus musculus [10]) [ng·h/mL]	half-life [11] [h]	AUC/dose (Mus musculus [12]) [ng·h/mL]	remaining at 4 h, 1000 ng/mL [13] [%]	Stability (Plasma)
N#CC1(NC(=O)[C@@H]2C[C@@H](S(=O)(=O)c3ccccc3Cl)CN2C(=O)c2ccccc2)CC1	> 90	9.00	5.17	4.45	7.82	< 4.60	9.10											
N#CC1(NC(=O)[C@@H]2C[C@@H](S(=O)(=O)c3ccccc3C(F)(F)F)CN2)CC1		8.22	< 4.60	< 4.60	7.24	< 4.60	8.70	2050	inactive	69	0.13	1.6	0.9	7200	1.1	10400	51	Stable
